We go through four compounds from article PMC8606320 (Bioorganic & Medicinal Chemistry, 2021).

For series [1], the system named is SARS-CoV-2. The format is cell-based.
Series [2] concerns SARS-CoV-2. The note with it: COVID-19 patients, on the 6th day; cited from earlier work.
Series [3] is described as follows: In vivo acute toxicity assay. The note with it: oral 230 mg/kg twice a day. The method, boiled down:
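Test compounds as sulfate salts, dissolved in physiological saline. Mice (25 g) were fasted overnight: 16 male and 16 female in four groups (n = 8), male and female vehicle controls and male and female test groups. They were dosed intragastrically with vehicle or 230 mg/kg twice a day. Death, daily behaviour and body weight were monitored for 20 days, and survival was plotted as curves.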

As to `CCN(CCO)CCCC(C)Nc1ccnc2cc(Cl)ccc12.O=S(=O)(O)O` (racemic) [Rac-HCQ, hydroxychloroquine, reference compound], in series [1], the “inhibition of cytopathic changes caused by the virus” value was “complete inhibition”. For the same compound, the “nasopharyngeal swab virus negative rate” value in series [2] was 57.1%.

For the compound `CCC(CC)COC(=O)[C@H](C)N[P@](=O)(OC[C@H]1O[C@@](C#N)(c2ccc3c(N)ncnn23)[C@H](O)[C@@H]1O)Oc1ccccc1` [Remdesivir, reference compound], the “inhibition of the occurrence of lesions (CPE)” value in series [1] is given as “completely inhibited”.

Consider “(R)-2-((4-((7-chloroquinolin-4-yl) amino) pentyl) (ethyl) amino) ethan-1-ol sulfate [R-HCQ]”, for which the “inhibition of cytopathic changes caused by the virus” value in series [1] was “complete inhibition”. Moreover, the “tolerability in mice compared to Rac-HCQ and S-HCQ” value in series [3] is “better tolerated”. Also, the “day until which mice performed well” value in series [3] (monitored 20 days) was 12 dpd.

For “(S)-2-((4-((7-chloroquinolin-4-yl) amino) pentyl) (ethyl) amino) ethan-1-ol sulfate [S-HCQ]”, in series [1], the “inhibition of cytopathic changes caused by the virus” value is given as “complete inhibition”. Also, in series [3] (monitored 20 days), the “day at which mice appeared malaise” value turned out to be 9 dpd.
